Compound activity (PubChem BioAssay)
TRPC6 inhibitor = inhibitors of mouse TRPC6 channel; 310,000 tested, 1.1% active; B-score at 10 µM; Q61143; HEK293-TRPC6, membrane potential dye, ACh-evoked depolarization; hits give low values;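 active = B-score under library mean minus 3 SD, initial fluorescence not abnormally high, positive integrated signal ratio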;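 note: B-score derived from integrated fluorescence ratio over the kinetic read; more negative B-score means stronger inhibition of depolarization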
TRPC4 inh = TRPC4 (mouse) channel inhibition; Q9QUQ5; HEK293 TRPC4beta/mu-opioid, DAMGO-evoked Fluo4 calcium flux; hits give low values; B-score at 10 µM; 300,000 tested, 0.39% active;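 active = B-score over 3 SD under the library average, no early fluorescence shift, positive overall ratio signal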
Target sequence (Q9QUQ5 whole entry, looked up): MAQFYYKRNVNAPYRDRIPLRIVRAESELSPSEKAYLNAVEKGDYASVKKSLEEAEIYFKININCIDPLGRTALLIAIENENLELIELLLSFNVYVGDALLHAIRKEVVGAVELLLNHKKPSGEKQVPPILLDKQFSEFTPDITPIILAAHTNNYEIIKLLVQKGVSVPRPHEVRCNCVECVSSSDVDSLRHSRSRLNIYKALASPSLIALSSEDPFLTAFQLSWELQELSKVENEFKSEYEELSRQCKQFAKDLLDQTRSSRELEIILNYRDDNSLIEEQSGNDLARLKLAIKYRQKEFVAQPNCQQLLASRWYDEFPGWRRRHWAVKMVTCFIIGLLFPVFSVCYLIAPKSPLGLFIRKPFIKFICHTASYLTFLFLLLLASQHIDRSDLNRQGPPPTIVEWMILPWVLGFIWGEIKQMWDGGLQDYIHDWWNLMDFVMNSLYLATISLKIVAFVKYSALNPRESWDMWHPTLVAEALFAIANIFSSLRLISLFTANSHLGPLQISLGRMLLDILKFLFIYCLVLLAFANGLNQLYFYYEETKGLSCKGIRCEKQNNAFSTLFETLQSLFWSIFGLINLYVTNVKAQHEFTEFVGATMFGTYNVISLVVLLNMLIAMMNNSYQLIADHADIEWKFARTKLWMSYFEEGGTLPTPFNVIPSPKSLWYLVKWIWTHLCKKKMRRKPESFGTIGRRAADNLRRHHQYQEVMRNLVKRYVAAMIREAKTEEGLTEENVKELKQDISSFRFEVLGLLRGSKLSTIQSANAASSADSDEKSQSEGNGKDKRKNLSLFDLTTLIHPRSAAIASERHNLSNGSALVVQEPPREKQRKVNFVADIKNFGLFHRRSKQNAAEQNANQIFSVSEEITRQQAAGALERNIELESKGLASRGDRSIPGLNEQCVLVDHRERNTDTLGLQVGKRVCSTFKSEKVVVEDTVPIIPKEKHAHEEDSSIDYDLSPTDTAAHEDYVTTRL
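Signal: kinetic Fluo4 fluorescence imaging of calcium influx. Material: stable TRPC4beta/mu-opioid receptor HEK293 cells. Probe or stimulus: DAMGO in two steps, submaximal then maximal.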
TRPC4 act = opens the mouse TRPC4 cation channel; HEK293 TRPC4beta/mu-opioid, Fluo4 calcium fluorescence; hits give high values; Q9QUQ5; AID 2237; B-score at 10 µM; 310,000 tested, 0.49% active;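 active = B-score above 5 SD of library B-scores, and initial fluorescence ratio not above library mean plus 5 SD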;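 note: positive B-score marks a calcium rise read as TRPC4 activation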
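system = HEK293 cells stably co-expressing mouse TRPC4beta and mu-opioid receptor | schedule = Fluo4 dye loading 45 min at room temperature, 110 s recording | measure = B-scored integrated calcium fluorescence ratio | signal = Fluo4 calcium-sensitive dye fluorescence, kinetic, 1 Hz baseline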
Kir21 inh = inhibitors of mouse Kir2.1 inward-rectifier potassium channel; P35561; B-score at 10 µM; HEK293-Kir2.1, FluxOR thallium flux fluorescence; hits give low values; 310,000 tested, 0.85% active;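 active = fluorescence ratio B-score at or below minus 3 SD of library scores, with starting-brightness B-score within 2 SD, cut at about -4.2 in these data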;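 note: channel flux triggered by added potassium and thallium sulfate stimulus; B-score of peak minus minimum fluorescence over baseline after thallium stimulus; more negative B-score means stronger Kir2.1 block with less thallium influx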
TRPC4 potent = TRPC4 (mouse) allosteric potentiation; 310,000 tested, 0.42% active; Q9QUQ5; HEK293 TRPC4beta/mu-opioid, DAMGO EC20, Fluo-4 Ca2+ flux; hits give high values; B-score at 10 µM;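 active = B-score of calcium response area above 5 SD of library B-scores, with initial fluorescence ratio within 5 SD of library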;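 note: B-score of integrated fluorescence ratio over time as area under calcium response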
TRPC6 act = mouse TRPC6 channel activation | 310,000 tested, 0.13% active | AID 2550 | HEK293-TRPC6 membrane potential dye fluorescence; hits give high values | B-score at 10 µM | Q61143;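 active = B-score of the integrated fluorescence ratio above library mean plus 3 SD, and starting fluorescence ratio within library mean plus 5 SD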;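 note: higher score means more depolarization so channel activation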
hERG inh = counter-screen for Kir2.1 inhibitors: effect on human hERG | shares compounds with Kir21 inh | hERG-expressing cells, thallium flux | inhibition, % at 10 µM | 320 tested, 20% active | AID 2236;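 note: host cells are CHO cells stably expressing hERG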
KCNK9 spec = selectivity of Kir2.1 inhibitors: effect on human KCNK9 | shares compounds with Kir21 inh | KCNK9-expressing cells, ion flux inhibition | inhibition, % at 10 µM | 320 tested, 5% active | AID 2329
Kir21 ephys inh = blocks mouse Kir2.1 current in automated electrophysiology. Kir2.1 cells, automated patch-clamp current inhibition. 320 tested, 71% active. shares compounds with Kir21 inh. inhibition, % at 25 µM
Numbers without * were called inactive; i = inactive; . = no result shown. Rows were chosen to be rich in hits. Some 3% of all compounds tested hit in one or more screens of this group. Unless noted, the rule behind the calls is not given here.

SMILES	TRPC6 inhibitor	TRPC4 inh	TRPC4 act	Kir21 inh	TRPC4 potent	TRPC6 act	hERG inh	KCNK9 spec	Kir21 ephys inh
COc1ccc(Cl)cc1NC(=O)CCN1CCN(c2ccccc2C)CC1	i	i	i	-0.11	i	i	.	.	.
Cc1ccnc(NS(=O)(=O)c2cc(C(F)(F)F)ccc2Cl)c1	i	i	i	-1.8	i	i	.	.	.
Cc1cc(N2CCN(c3ncccn3)CC2)nc2c(C)cccc12	i	i	i	-0.05	i	i	.	.	.
COc1ccc(-c2csc(N(CCCN(C)C)C(=O)c3ccc(F)cc3)n2)cc1	i	i	i	-1.4	i	i	.	.	.
C/C(=N\NC(=O)c1ccc(Br)o1)c1cc2c(cc1NC(=O)CCC(=O)O)OCO2	i	i	i	-0.47	i	i	.	.	.
O=S(=O)(NCc1csc(-c2cccs2)n1)c1ccc(Cl)cc1	i	i	i	-11*	i	i	i	i	22%*
Cc1ccc(S(=O)(=O)CCCS(=O)(=O)c2ccc(C)cc2)cc1	i	i	i	-5.7*	i	i	i	i	17%*
CC(=O)N(CC(C)(C)CC=C(C)C)c1ccccc1	i	i	i	-5.9*	i	i	i	i	9.4%*
CN(C)c1ccc(-n2cccc2/C=C/[N+](=O)[O-])cc1	i	i	i	-1.2	i	i	.	.	.
O=C(CCCCCNC(=O)c1ccccc1)C[N+](=O)[O-]	i	i	i	0.45	i	i	.	.	.
CCCOc1ccc(N2C(=O)CC(N3CCC(c4nc5ccccc5o4)CC3)C2=O)cc1 (stereo not drawn)	i	i	i	1.1	i	i	.	.	.
COc1ccc(CCNCC(O)COc2ccc(OC)cc2C(C)(C)C)cc1 (stereo not drawn)	i	i	i	-6.2*	16*	i	61%*	i	i
O=C(CCCN1CCC(O)(c2ccc(Cl)cc2)CC1)c1ccc(F)cc1	i	i	i	-5.5*	i	i	.	i	55%*
Oc1ccccc1CNc1cccc2cccnc12	i	i	i	-1.2	i	i	.	.	.
CC1CCN(CCCNC(=O)C2CCN(S(=O)(=O)N3CCC4(CC3)OCCO4)CC2)CC1	i	i	i	0.24	i	i	.	.	.
O=[N+]([O-])c1cc(C(F)(F)F)ccc1Sc1nccn1Cc1ccccc1	i	i	i	-8.5*	i	i	i	i	7.0%*
Brc1ccc2c(c1)CN1CCCC1=N2	i	i	i	0.25	i	i	.	.	.
CCOC(=O)c1cn(CC#N)c2cc(F)c(F)cc2c1=O	i	i	i	1.5	i	i	.	.	.
COC(=O)C1=C(C)N(Cc2ccccc2)C(=NCCc2ccccn2)N[C@H]1c1cccc(F)c1	i	i	88*	-6.7*	i	i	i	i	3.0%*
O=C(COc1ccccc1CNCc1ccccc1)Nc1ccccc1	i	i	i	-10*	i	i	49%*	i	43%*
O=[N+]([O-])c1ccc(Sc2nccn2Cc2ccccc2)c([N+](=O)[O-])c1	i	i	i	-7.2*	i	i	i	i	35%*
CCNC(=S)NNc1nc(N2CCCCC2)nc(N2CCOCC2)n1	i	i	i	-0.73	i	i	.	.	.
Cc1cccc2c3nc4ccccc4nc3n(CCCN3C(=O)c4ccccc4C3=O)c12	i	i	i	-0.39	i	i	.	.	.
C/C=C/c1ccc(OCCCCN(C)Cc2ccccc2)c(OC)c1	i	i	i	-9.9*	i	i	62%*	i	46%*
CC(C)(C)SCCNC(=O)CN(c1ccccc1)S(=O)(=O)c1ccc(F)cc1	i	i	i	-2.5	i	i	.	.	.
SMILES	TRPC6 inhibitor	TRPC4 inh	TRPC4 act	Kir21 inh	TRPC4 potent	TRPC6 act	hERG inh	KCNK9 spec	Kir21 ephys inh
NCC(O)COCCC12CC3CC(CC(C3)C1)C2 (stereo not drawn)	i	i	i	-2.6	i	i	.	.	.
Cc1ccc2nc(CCCc3nc4ccc(C)cc4[nH]3)[nH]c2c1	i	i	i	-8.6*	i	i	i	i	i
Cc1ccc(S(=O)(=O)NC(C)c2ccccc2)cc1[N+](=O)[O-] (stereo not drawn)	i	i	i	-8*	i	i	i	i	30%*
Cc1[nH]n(-c2ccccc2)c(=O)c1S(=O)(=O)c1ccccc1	i	i	i	-15*	i	i	i	i	66%*
C=CCOc1ccc(Br)cc1CNCCO	i	i	i	1.3	i	i	.	.	.
Cc1ccc(/C(=N/Nc2nc3ccccc3s2)C2=C(O)c3ccccc3C2=O)cc1	i	i	i	4.4	i	i	i	i	i
Cc1ccc2nc(N3CCN(CCO)CC3)nc(-c3ccccc3)c2c1	i	i	i	-7*	i	i	60%*	i	16%*
CCOc1ccc(CCNC(=O)COC(=O)c2ccc(OC(C)C)cc2)cc1OCC	i	i	i	-2.9	i	i	.	.	.
O=C(Cc1ccc([N+](=O)[O-])cc1)N1CCCCCC1	i	i	i	-0.84	i	i	.	.	.
O=C(c1ccc2c(c1)N(Cc1ccccc1)CCS2)N1CCCCC1	i	i	i	-5.8*	i	i	i	i	i
COc1ccc(CCNC(=O)c2cc3c(=O)n4ccccc4nc3n(C3CCCCC3)c2=N)cc1OC	i	i	i	0.7	i	i	.	.	.
COC(=O)c1ccc(CN2CCN(C3CCCCC3)C(CCO)C2)cc1 (stereo not drawn)	i	i	i	0.18	i	i	.	.	.
Cc1cc(C)c(C)c(S(=O)(=O)NCC(=O)Nc2ccccc2F)c1C	i	i	i	-6.9*	i	i	i	i	i
Cc1ccc(C)c(SCC(=O)c2ccc[nH]2)c1	i	i	i	-1.7	i	i	.	.	.
COc1ccc(CCNC2CCc3ccccc3C2)cc1 (stereo not drawn)	i	i	i	-8.6*	i	i	i	i	37%*
